Reference: ChEMBL document CHEMBL1121826, “Relation of conformation to antitumor activity of platinum(II) complexes of 1,2-cyclohexanediamine and 2-(aminomethyl)cyclohexylamine isomers against leukemia P388” (J Med Chem, 1981)
Values joined by “and” are separate entries in the source; they are usually repeats but may differ in a detail not shown here. Identical values can stand only once.

Legend:
[1] = Therapeutic index was determined against leukemia P388 cells in mice; type: cell-based; settings: mouse
Method in brief: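 CDF1 mice implanted ip with 10^6 P388 cells on day 0 and dosed ip on days 1 and 5 (saline, or saline plus Tween 80 suspension if insoluble); 6 treated and 10 control mice. % T/C from median survival. TI is optimal dose divided by MED (lowest dose giving % T/C above 120), per the NCI platinum analogue protocol.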

P388 [2] = assay: Optimal dose against leukemia P388 in CDF1 mice; type: functional, cell-based; settings: Mus musculus
Method in brief: (§1)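 CDF1 [(BALB/c × DBA/2)F1] mice given 10^6 P388 cells ip on day 0; treatment ip on days 1 and 5; insoluble complexes suspended in physiological saline with a few drops of Tween 80. Groups of 6 treated and 10 control mice. Median survival of treated (T) and control (C) groups calculated; activity expressed as % T/C.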

P388 [3] = assay: Antitumor activity against leukemia P388 in CDF1 mice; type: functional, cell-based; settings: Mus musculus; method in brief: as §1
P388 [4] = assay: Minimum effective dose (MED) against leukemia P388 in CDF1 mice; type: functional, cell-based; settings: Mus musculus
Method in brief: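 P388 model in CDF1 mice: 10^6 cells ip on day 0, ip dosing on days 1 and 5; 6 treated and 10 control mice per group. Median survival days give % T/C. MED is the lowest dose at which % T/C exceeded 120.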

P388 [5] = assay: Toxic dose against leukemia P388 in CDF1 mice; type: functional, cell-based; settings: Mus musculus; method in brief: as §1

Row | Substance | TI [1] | also measured
1 | 0-Hexyl-1,3-diamine-platinum 2,2-dichloride [listing 1 of 2 here] | 4 | –
2 | 0-Hexyl-1,3-diamine-platinum 2,2-dichloride [listing 2 of 2 here] | – | Optimal dose (P388 [2]): 6.25 mg/kg; T/C (P388 [3]): 206% and 127%; MED (P388 [4]): 1.56 mg/kg; Toxic dose (P388 [5]): 12.5 mg/kg
3 | CISPLATIN [listing 1 of 2 here] | 4 | –
4 | CISPLATIN [listing 2 of 2 here] | – | Optimal dose (P388 [2]): 3.12 mg/kg; T/C (P388 [3]): 230% (2×) and 134% (2×); MED (P388 [4]): 0.78 mg/kg; Toxic dose (P388 [5]): 12.5 mg/kg
5 | amcha (cis-d)-2-(aminomethyl)cyclohexylamine platinum (II) complex [listing 1 of 5 here] | >= 16 | –
6 | amcha (cis-d)-2-(aminomethyl)cyclohexylamine platinum (II) complex [listing 2 of 5 here] | 32 | –
7 | amcha (cis-d)-2-(aminomethyl)cyclohexylamine platinum (II) complex [listing 3 of 5 here] | >= 4 | –
8 | amcha (cis-d)-2-(aminomethyl)cyclohexylamine platinum (II) complex [listing 4 of 5 here] | 16 | –
9 | amcha (cis-d)-2-(aminomethyl)cyclohexylamine platinum (II) complex [listing 5 of 5 here] | – | T/C (P388 [3]): 160% [middle of 8 runs]; MED (P388 [4]): < 0.39 mg/kg
10 | amcha (cis-l)-2-(aminomethyl)cyclohexylamine platinum (II) complex [listing 1 of 6 here] | >= 32 | –
11 | amcha (cis-l)-2-(aminomethyl)cyclohexylamine platinum (II) complex [listing 2 of 6 here] | 32 | –
12 | amcha (cis-l)-2-(aminomethyl)cyclohexylamine platinum (II) complex [listing 3 of 6 here] | > 16 | –
13 | amcha (cis-l)-2-(aminomethyl)cyclohexylamine platinum (II) complex [listing 4 of 6 here] | > 8 | –
14 | amcha (cis-l)-2-(aminomethyl)cyclohexylamine platinum (II) complex [listing 5 of 6 here] | 8 | –
15 | amcha (cis-l)-2-(aminomethyl)cyclohexylamine platinum (II) complex [listing 6 of 6 here] | – | T/C (P388 [3]): 148% [middle of 11 runs]; MED (P388 [4]): < 0.78 mg kg-1 (3×) and < 1.56 mg kg-1 and 0.78 mg kg-1
16 | amcha (trans-d)-2-(aminomethyl)cyclohexylamine platinum (II) complex [listing 1 of 5 here] | 16 | –
17 | amcha (trans-d)-2-(aminomethyl)cyclohexylamine platinum (II) complex [listing 2 of 5 here] | 64 | –
18 | amcha (trans-d)-2-(aminomethyl)cyclohexylamine platinum (II) complex [listing 3 of 5 here] | >= 64 | –
19 | amcha (trans-d)-2-(aminomethyl)cyclohexylamine platinum (II) complex [listing 4 of 5 here] | >= 16 | –
20 | amcha (trans-d)-2-(aminomethyl)cyclohexylamine platinum (II) complex [listing 5 of 5 here] | – | T/C (P388 [3]): 160% [middle of 8 runs]; MED (P388 [4]): < 0.78 mg/kg; Toxic dose (P388 [5]): 100 mg kg-1 and > 100 mg kg-1 (2×) and > 200 mg kg-1

Row | Substance | TI [1] | also measured
21 | amcha (trans-l)-2-(aminomethyl)cyclohexylamine platinum (II) complex [listing 1 of 4 here] | 4 | –
22 | amcha (trans-l)-2-(aminomethyl)cyclohexylamine platinum (II) complex [listing 2 of 4 here] | 16 | –
23 | amcha (trans-l)-2-(aminomethyl)cyclohexylamine platinum (II) complex [listing 3 of 4 here] | >= 16 | –
24 | amcha (trans-l)-2-(aminomethyl)cyclohexylamine platinum (II) complex [listing 4 of 4 here] | – | Optimal dose (P388 [2]): 12.5 mg kg-1 (3×) and 25 mg kg-1 and > 25 mg kg-1; T/C (P388 [3]): 158% [middle of 10 runs]
25 | dach (cis)-1,2-cyclohexanediamine platinum (II) complex [listing 1 of 4 here] | >= 8 | –
26 | dach (cis)-1,2-cyclohexanediamine platinum (II) complex [listing 2 of 4 here] | 4 | –
27 | dach (cis)-1,2-cyclohexanediamine platinum (II) complex [listing 3 of 4 here] | 16 | –
28 | dach (cis)-1,2-cyclohexanediamine platinum (II) complex [listing 4 of 4 here] | – | Optimal dose (P388 [2]): 25 mg kg-1 (4×) and 12.5 mg kg-1; T/C (P388 [3]): 144% [middle of 10 runs]
29 | dach (trans-d)-1,2-cyclohexanediamine platinum (II) complex [listing 1 of 5 here] | 8 | –
30 | dach (trans-d)-1,2-cyclohexanediamine platinum (II) complex [listing 2 of 5 here] | 16 | –
31 | dach (trans-d)-1,2-cyclohexanediamine platinum (II) complex [listing 3 of 5 here] | 13 | –
32 | dach (trans-d)-1,2-cyclohexanediamine platinum (II) complex [listing 4 of 5 here] | >= 8 | –
33 | dach (trans-d)-1,2-cyclohexanediamine platinum (II) complex [listing 5 of 5 here] | – | T/C (P388 [3]): 151% [middle of 12 runs]
34 | dach (trans-l)1,2-cyclohexanediamine platinum (II) complex [listing 1 of 2 here] | >= 4 | –
35 | dach (trans-l)1,2-cyclohexanediamine platinum (II) complex [listing 2 of 2 here] | – | Optimal dose (P388 [2]): 6.25 mg/kg; MED (P388 [4]): < 1.56 mg/kg; Toxic dose (P388 [5]): 25 mg/kg
36 | dach (trans-l)-1,2-cyclohexanediamine platinum (II) complex [listing 1 of 4 here] | >= 16 | –
37 | dach (trans-l)-1,2-cyclohexanediamine platinum (II) complex [listing 2 of 4 here] | 8 | –
38 | dach (trans-l)-1,2-cyclohexanediamine platinum (II) complex [listing 3 of 4 here] | 4 | –
39 | dach (trans-l)-1,2-cyclohexanediamine platinum (II) complex [listing 4 of 4 here] | – | T/C (P388 [3]): 182% [middle of 10 runs]
